The nature of test [1]: Antiproliferative activity against human HBL100 cells after 48 hrs incubation by SRB assay. Format: functional. As to conditions: HBL-100, 48 h. The essentials:
(§1)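 Cells kept in RPMI 1640 with 5% heat-inactivated FCS and 2 mM L-glutamine at 37 °C, 5% CO2. Plated at 10 000 (HBL-100, HeLa, SW1573), 15 000 (T-47D) or 20 000 (WiDr) cells/well. Dosing began day 1, in triplicate, over 1–100 range. DMSO stocks at 400× final top concentration; vehicle control 0.25% DMSO. Exposure 48 h, then TCA fixation 60 min at 4 °C. SRB read-out at 492 nm, background-corrected; GI50 from dose–response.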
(In general: In SRB staining, fixed cells bind dye roughly in proportion to their protein.)

For the next test, the system named is HeLa. Nature of the test: Antiproliferative activity against human HeLa cells after 48 hrs incubation by SRB assay. The test is classed as functional. The gist of the method: as §1
The next test relates to SW1573. Nature of the test: Antiproliferative activity against human SW1573 cells after 48 hrs incubation by SRB assay. Format: functional. The following applies: SW1573, 48 h. The essentials:
as §1

The subject of a further test is T47D. Nature of the test: Antiproliferative activity against human T47D cells after 48 hrs incubation by SRB assay. The test is classed as functional. The gist of the method: as §1
For another test, the system named is WiDr. Kind of test: Antiproliferative activity against human WiDr cells after 48 hrs incubation by SRB assay. Format: functional. The essentials: as §1
Test [2] deals with Casein kinase I isoform alpha (Homo sapiens) (UniProt P48729). Nature of the test: Inhibition of human Casein kinase 1 alpha 1 assessed as residual activity at 10 uM relative to control. The gist of the method: (§2)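 KINOMEscan active-site-directed competition binding run against a 456-kinase panel (scanMAX), each compound at a single 10 µM concentration. Binding reported as percent of control, with DMSO set to 100%Ctrl and a positive control set to 0%Ctrl. Hit cut-off is 35%Ctrl.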

The target of test [3] is T1, Casein kinase I isoform alpha-like (Homo sapiens) (UniProt Q8N752).
T1 sequence (whole entry): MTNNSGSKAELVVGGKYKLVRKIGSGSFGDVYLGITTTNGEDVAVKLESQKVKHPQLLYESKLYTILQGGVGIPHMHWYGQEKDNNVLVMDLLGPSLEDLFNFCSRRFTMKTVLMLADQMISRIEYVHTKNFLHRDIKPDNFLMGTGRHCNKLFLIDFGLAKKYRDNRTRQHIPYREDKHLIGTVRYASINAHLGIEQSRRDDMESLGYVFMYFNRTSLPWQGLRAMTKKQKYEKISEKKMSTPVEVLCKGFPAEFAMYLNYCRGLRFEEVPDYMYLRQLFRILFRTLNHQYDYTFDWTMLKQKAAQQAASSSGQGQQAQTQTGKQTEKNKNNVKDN
Nature of the test: Inhibition of human Casein kinase 1 alpha 1-like assessed as residual activity at 10 uM relative to control. The essentials: as §2

Test [4] addresses Casein kinase I isoform delta (Homo sapiens) (UniProt P48730). Kind of test: Inhibition of human Casein kinase 1 delta assessed as residual activity at 10 uM relative to control. The essentials:
as §2

The target of test [5] is Casein kinase I isoform epsilon (Homo sapiens, UniProt P49674). Nature of the test: Inhibition of human Casein kinase 1 epsilon assessed as residual activity at 10 uM relative to control. The essentials: as §2
The target of test [6] is Casein kinase I isoform gamma-1 (Homo sapiens) (UniProt Q9HCP0). Kind of test: Inhibition of human Casein kinase 1 gamma 1 assessed as residual activity at 10 uM relative to control. The essentials:
as §2

In test [7] the target is Casein kinase I isoform gamma-2 (Homo sapiens) (UniProt P78368). Nature of the test: Inhibition of human Casein kinase 1 gamma 2 assessed as residual activity at 10 uM relative to control. The essentials: as §2
The target of test [8] is Casein kinase I isoform gamma-3 (Homo sapiens) (UniProt Q9Y6M4). Nature of the test: Inhibition of human Casein kinase 1 gamma 3 assessed as residual activity at 10 uM relative to control. The essentials:
as §2

The target of test [9] is Casein kinase II subunit alpha (Homo sapiens) (UniProt P68400). Nature of the test: Inhibition of human Casein kinase 2 alpha 1 polypeptide assessed as residual activity at 10 uM relative to control. The gist of the method:
as §2

For test [10], the target named is Casein kinase II subunit alpha' (Homo sapiens) (UniProt P19784). Kind of test: Inhibition of human Casein kinase 2 alpha prime polypeptide assessed as residual activity at 10 uM relative to control. The gist of the method:
as §2

Casein kinase I isoform gamma-3 (Homo sapiens), sequence (Q9Y6M4 whole entry, looked up, canonical isoform): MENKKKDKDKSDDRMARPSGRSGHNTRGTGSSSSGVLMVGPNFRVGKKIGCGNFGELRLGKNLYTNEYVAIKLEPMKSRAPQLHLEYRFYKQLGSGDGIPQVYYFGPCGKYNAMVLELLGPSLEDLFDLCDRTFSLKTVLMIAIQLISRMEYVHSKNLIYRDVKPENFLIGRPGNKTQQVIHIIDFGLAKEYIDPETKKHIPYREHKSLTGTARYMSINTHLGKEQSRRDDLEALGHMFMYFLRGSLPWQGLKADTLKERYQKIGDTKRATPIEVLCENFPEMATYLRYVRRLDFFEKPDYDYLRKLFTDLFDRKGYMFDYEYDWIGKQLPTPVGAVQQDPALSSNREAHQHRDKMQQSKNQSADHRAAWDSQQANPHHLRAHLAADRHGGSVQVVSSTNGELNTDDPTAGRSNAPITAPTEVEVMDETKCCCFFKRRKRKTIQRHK
Casein kinase II subunit alpha' (Homo sapiens), sequence (P19784 whole entry, looked up): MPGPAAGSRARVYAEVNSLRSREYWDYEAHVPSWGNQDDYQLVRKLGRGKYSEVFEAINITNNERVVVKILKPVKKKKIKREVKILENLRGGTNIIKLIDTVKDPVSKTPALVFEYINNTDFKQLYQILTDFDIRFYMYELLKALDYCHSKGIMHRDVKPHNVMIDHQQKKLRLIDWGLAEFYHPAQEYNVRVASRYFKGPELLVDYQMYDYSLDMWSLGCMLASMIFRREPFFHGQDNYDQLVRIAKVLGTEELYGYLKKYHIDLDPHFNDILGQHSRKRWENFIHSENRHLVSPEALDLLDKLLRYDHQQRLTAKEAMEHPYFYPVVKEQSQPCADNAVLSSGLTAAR
Casein kinase I isoform gamma-1 (Homo sapiens), sequence (Q9HCP0 whole entry, looked up, canonical isoform): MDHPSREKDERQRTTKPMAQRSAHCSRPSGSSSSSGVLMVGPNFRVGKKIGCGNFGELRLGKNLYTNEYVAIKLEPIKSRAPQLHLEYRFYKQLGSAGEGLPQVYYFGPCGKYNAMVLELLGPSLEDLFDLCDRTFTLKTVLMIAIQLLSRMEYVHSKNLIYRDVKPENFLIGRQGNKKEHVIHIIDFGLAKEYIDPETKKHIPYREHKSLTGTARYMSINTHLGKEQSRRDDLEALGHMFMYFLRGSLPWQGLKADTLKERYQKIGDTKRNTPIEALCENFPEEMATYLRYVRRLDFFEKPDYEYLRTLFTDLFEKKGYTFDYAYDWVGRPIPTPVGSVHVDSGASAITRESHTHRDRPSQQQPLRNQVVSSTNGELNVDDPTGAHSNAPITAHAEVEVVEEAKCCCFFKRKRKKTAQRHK
Casein kinase I isoform epsilon, sequence (P49674 whole entry, looked up, canonical isoform): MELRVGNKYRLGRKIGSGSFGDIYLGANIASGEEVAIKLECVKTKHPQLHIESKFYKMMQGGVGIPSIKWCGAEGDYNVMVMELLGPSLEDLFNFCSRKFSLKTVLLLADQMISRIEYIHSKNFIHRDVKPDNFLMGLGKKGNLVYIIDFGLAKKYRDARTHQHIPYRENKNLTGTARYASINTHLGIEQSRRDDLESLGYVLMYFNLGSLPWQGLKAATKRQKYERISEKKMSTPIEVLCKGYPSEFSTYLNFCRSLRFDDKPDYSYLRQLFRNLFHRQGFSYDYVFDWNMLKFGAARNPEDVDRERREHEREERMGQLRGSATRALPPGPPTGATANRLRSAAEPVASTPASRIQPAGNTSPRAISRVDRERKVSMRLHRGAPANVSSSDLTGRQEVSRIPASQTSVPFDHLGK
Casein kinase I isoform gamma-2 (Homo sapiens), sequence (P78368 whole entry, looked up, canonical isoform): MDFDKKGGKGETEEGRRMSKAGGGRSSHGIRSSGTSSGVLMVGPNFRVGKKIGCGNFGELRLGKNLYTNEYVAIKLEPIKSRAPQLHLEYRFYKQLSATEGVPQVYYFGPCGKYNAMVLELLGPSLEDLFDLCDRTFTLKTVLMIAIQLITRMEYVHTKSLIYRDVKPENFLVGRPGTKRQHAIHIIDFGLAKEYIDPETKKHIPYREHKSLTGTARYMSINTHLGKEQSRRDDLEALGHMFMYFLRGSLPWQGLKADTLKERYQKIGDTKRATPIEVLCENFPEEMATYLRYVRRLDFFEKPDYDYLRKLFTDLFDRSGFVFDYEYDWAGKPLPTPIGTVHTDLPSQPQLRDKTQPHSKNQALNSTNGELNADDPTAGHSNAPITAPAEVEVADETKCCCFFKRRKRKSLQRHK
Casein kinase I isoform alpha (Homo sapiens), sequence (P48729 2-337 limits assumed): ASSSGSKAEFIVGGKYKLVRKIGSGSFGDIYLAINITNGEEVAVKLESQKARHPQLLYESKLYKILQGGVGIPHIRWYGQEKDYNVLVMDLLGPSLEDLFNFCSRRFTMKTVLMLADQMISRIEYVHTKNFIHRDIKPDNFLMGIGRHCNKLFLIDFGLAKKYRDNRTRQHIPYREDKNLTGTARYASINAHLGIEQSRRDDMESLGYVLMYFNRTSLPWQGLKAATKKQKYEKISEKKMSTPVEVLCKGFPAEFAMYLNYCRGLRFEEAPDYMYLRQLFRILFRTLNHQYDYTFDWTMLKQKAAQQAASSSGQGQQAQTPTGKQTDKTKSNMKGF
Casein kinase II subunit alpha (Homo sapiens), sequence (P68400 whole entry, looked up): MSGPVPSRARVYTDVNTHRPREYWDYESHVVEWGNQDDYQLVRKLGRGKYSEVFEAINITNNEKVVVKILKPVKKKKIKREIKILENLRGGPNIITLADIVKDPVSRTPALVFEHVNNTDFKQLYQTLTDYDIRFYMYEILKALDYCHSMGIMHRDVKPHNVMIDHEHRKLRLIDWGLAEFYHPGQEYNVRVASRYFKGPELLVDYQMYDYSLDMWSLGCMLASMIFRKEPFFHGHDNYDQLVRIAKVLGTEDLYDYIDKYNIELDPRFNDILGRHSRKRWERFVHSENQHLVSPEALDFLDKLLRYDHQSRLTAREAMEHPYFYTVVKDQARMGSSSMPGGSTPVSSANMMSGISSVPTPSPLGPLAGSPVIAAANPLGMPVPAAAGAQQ
Casein kinase I isoform delta (Homo sapiens), sequence (P48730 whole entry, looked up, canonical isoform): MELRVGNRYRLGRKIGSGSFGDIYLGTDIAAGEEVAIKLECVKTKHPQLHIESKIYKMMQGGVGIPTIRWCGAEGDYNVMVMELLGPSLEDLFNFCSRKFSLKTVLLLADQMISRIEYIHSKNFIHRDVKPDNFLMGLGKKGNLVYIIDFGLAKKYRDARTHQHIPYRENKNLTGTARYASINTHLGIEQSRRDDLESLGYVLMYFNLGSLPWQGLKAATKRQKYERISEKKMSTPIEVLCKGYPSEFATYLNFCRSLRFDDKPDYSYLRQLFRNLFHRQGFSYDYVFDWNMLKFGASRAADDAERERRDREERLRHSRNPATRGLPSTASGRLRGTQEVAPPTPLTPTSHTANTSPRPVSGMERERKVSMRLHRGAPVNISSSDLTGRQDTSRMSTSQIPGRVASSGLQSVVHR

As usually defined, the GI50 is the concentration that inhibits growth by half. Higher therefore signals less potent growth inhibition. With `CCCCCCCCCCCCCCC[C@@H](O)[C@@H](N)Cc1ccccc1`, the 50% growth inhibitory concentration (GI50) was 2.9 µM in test [1]; 1.3 µM with HeLa; 2.1 µM with SW1573; 1.8 µM in the test on T47D; 2.3 µM with WiDr.

For the compound `CCCCCCCCC[C@@H](O)[C@@H](N)CC(C)C`, the GI50 in test [1] is 14 µM; in the test with HeLa it was 21 µM; with SW1573 it was 14 µM; in the test on T47D it was 11 µM; in the test on WiDr it was 5.9 µM.

For the compound `CCCCCCCCCCCCCCC[C@@H](O)[C@H](C)N`, the GI50 in [1] came to 2.3 µM; with HeLa, 2.6 µM; with SW1573 it was 1.3 µM; with T47D, 0.9 µM; in the test with WiDr, 0.7 µM. In addition, the Activity in [2] came to 100%; in test [3], 100%; in test [4], 100%; in [5], 60%; in test [6], 98%; in test [7], 100%. Besides, the Activity was 100% in test [8], 87% in [9] and 98% in test [10].

On to `CCCCCCCCC[C@@H](O)[C@@H](N)[C@@H](C)O`, for which the GI50 in [1] stood at 13 µM; in the test with HeLa, 17 µM; in the test on SW1573, 17 µM; with T47D, 16 µM; in the test with WiDr it was 14 µM.

For `CCCCCCCCC[C@@H](O)[C@@H](N)C(C)C`, the GI50 is 14 µM in test [1]; 20 µM in the test on HeLa; 17 µM with SW1573; 17 µM in the test on T47D; 11 µM in the test with WiDr.

`CCCCCCCCCCCCCCC[C@@H](O)[C@@H](N)CC(C)C`: the concentration for 50% growth inhibition (GI50) in test [1] was found to be 2.4 µM; in the test on HeLa it was 19 µM; in the test on SW1573, 2.8 µM; in the test on T47D it was 15 µM; in the test on WiDr, 4.9 µM. Besides, the Activity in [2] came out at 93%; in test [3] it was 91%; in [4], 89%; in [5], 48%; in test [6], 98%; in [7], 94%. In addition, the figures for the Activity in test [8], in [9] and in test [10] were 93%, 84% and 100%, respectively.

Consider `CCCCCCCCC[C@@H](O)[C@@H](N)Cc1ccccc1`, for which the GI50 came to 14 µM in [1]; 18 µM in the test with HeLa; 16 µM in the test on SW1573; 17 µM with T47D; 12 µM in the test on WiDr. The Activity in test [2] was found to be 95%; in [3], 88%; in test [4] it was 93%; in [5] it was 27%; in [6], 100%; in [7] it was 96%. In addition, the Activity was determined as 71% in test [8], 70% in test [9] and 100% in [10].

For the compound `CCCCCCCCCCCCCCC[C@@H](O)[C@@H](N)C(C)CC` (single isomer, unassigned), the GI50 in test [1] was found to be 2.4 µM; in the test with HeLa, 20 µM; with SW1573, 3.4 µM; in the test on T47D it was 17 µM; in the test on WiDr, 13 µM.

`CCCCCCCCC[C@@H](O)[C@H](C)N`: the 50% growth inhibitory concentration (GI50) in test [1] came to 6.6 µM; with HeLa, 9.2 µM; in the test with SW1573, 9.5 µM; in the test with T47D, 12 µM; in the test with WiDr, 17 µM.

For the compound `CCCCCCCCCCCCCCC[C@@H](O)[C@@H](N)CO` [DIHYDROSPINGOSINE], the GI50 in test [1] was 25 µM; in the test on HeLa, 15 µM; with SW1573, 4.5 µM; with T47D it was 22 µM; in the test on WiDr, 19 µM.

With `CCCCCCCCC[C@@H](O)[C@@H](N)C(C)CC` (single isomer, unassigned), the GI50 is 13 µM in test [1]; 20 µM in the test with HeLa; 13 µM with SW1573; 14 µM in the test on T47D; 2.3 µM with WiDr.

In the case of `CCCCCCCCC[C@@H](O)[C@@H](N)Cc1ccc(O)cc1`, the GI50 in test [1] worked out at 14 µM; in the test with HeLa it was 20 µM; in the test on SW1573, 18 µM; with T47D, 17 µM; in the test on WiDr it was 12 µM.

With `CCCCCCCCCCCCCCC[C@@H](O)[C@@H](N)C(C)C`, the GI50 in [1] came out at 4.9 µM; in the test on HeLa, 21 µM; in the test on SW1573, 7.2 µM; in the test on T47D, 18 µM; in the test on WiDr, 20 µM.

Take `CCCCCCCCCCCCCCC[C@@H](O)[C@@H](N)[C@@H](C)O`: the GI50 turned out to be 21 µM in [1]; 19 µM with HeLa; 17 µM in the test on SW1573; 19 µM in the test on T47D; 18 µM in the test with WiDr. For the same compound, the Activity in [2] was 100%; in [3] it was 100%; in test [4], 90%; in [5], 43%; in [6] it was 100%; in [7], 87%. Moreover, the figures for the Activity in [8], in test [9] and in [10] were 82%, 71% and 100%, respectively.

Consider `COc1cc([C@@H]2c3cc4c(cc3[C@@H](O[C@@H]3O[C@@H]5CO[C@@H](C)O[C@H]5[C@H](O)[C@H]3O)[C@H]3COC(=O)[C@H]23)OCO4)cc(OC)c1O` [ETOPOSIDE], for which the GI50 in [1] turned out to be 1.9 µM; in the test with HeLa it was 2 µM; in the test on SW1573 it was 3 µM; with T47D, 15 µM; in the test with WiDr, 26 µM.

The values are drawn from ChEMBL document CHEMBL3421615, “Synthesis and identification of unprecedented selective inhibitors of CK1ε” (Eur J Med Chem, 2015).
